Laboratory results from ChEMBL document CHEMBL4513216, “Probing the Open Global Health Chemical Diversity Library for Multistage-Active Starting Points for Next-Generation Antimalarials” (ACS Infect Dis, 2020).

Assay: Toxicity liver stage against HepG2, at 10uM
Type: cell-based
Design: test concentration 10 uM, cell line HepG2-A16-CD81EGFP
Conditions: human, HepG2-A16-CD81EGFP cells; read-out: INHIBITION
Outline: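 Uninfected HepG2-A16-CD81EGFP cells, 3 × 10^3 per well, 1536-well, plated on prespotted compound at 10 μM final, parasite-free screening media added to match infected plates; puromycin 10 μM positive, DMSO 0.5% negative; run in parallel with 48 h PbLuc assay at 37 °C, 5% CO2; viability by CellTiter-Glo luminescence, normalized to controls.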

Row | SMILES | cytotoxicity at 10 µM [%]
1 | NC(=O)Cn1cnc2nc3n(c2c1=O)CCC3 | 2.96
2 | NC(=O)CC1c2cccnc2C(=O)N1Cc1ccccc1 (stereo unspecified) | -5.8
3 | Cc1nn(C)cc1C1CC(=O)Nc2c1cnn2C(C)(C)C (stereo unspecified) | -5.45
4 | O=C(c1ccno1)N1CC(c2nc(-c3ccco3)no2)C1 | -11.3
5 | c1cnc(N2CC3(CCN(C4CCOC4)CC3)c3ccccc32)nc1 (stereo unspecified) | -4.2
6 | CCC(=O)N1CC[C@H]2C(=O)N(Cc3ccc(OC)cc3)CCO[C@H]2C1 | -114
7 | Cc1cccc(CN2CC3C[C@]3(NC(=O)c3ccoc3)C2)n1 (stereo partly specified) | -147
8 | Cn1cncc1CN1CCC2(CC1)CCN2c1ncccn1 | 9.61
9 | COc1cccc(CC(=O)N2CCc3nc(C(N)=O)sc3CC2)c1 | 9.94
10 | Fc1cnc(N2CCOCC3(CCCNC3)C2)nc1 (stereo unspecified) | -5.36
11 | Cc1ccccc1C(=O)N1CCCn2nnc(Cn3cccn3)c2C1 | 9.94
12 | O=c1ccc(-c2cccs2)nn1CN1CCOC(c2ccccc2)C1 (stereo unspecified) | 7.57
13 | COc1cccc(-n2nc(C(C)=O)c(C(C)=O)c2C)c1 | 9.51
14 | CC(=O)c1c(C)nn(S(=O)(=O)c2ccc(Cl)cc2)c1C | -6.74
15 | COC(=O)COc1nc(CC(C)C)c2c(c1C#N)CCCC2 | 21.5
16 | COCCO[C@@H]1C[C@H]2CN(C(=O)c3ccc(C)nc3)CCN2C1 | -2.2
17 | COCCN1CCC2(CCCN(C(=O)c3cnoc3C)C2)C1=O (stereo unspecified) | -23.8
18 | CS(=O)(=O)N1CCN(C(=O)c2cc(-c3ccco3)cs2)CC1 | 4.73
19 | CC(C)C(=O)N1CCC(C)(c2cc[nH]n2)CC1 | 1.96
20 | COCCn1cnnc1C1CCCN(C(C)C)C1 (stereo unspecified) | -27.6
21 | Cc1noc(C)c1-c1nc(N(C)C)ncc1-c1cnccn1 | -22.8
22 | Cc1nn(C)c(C)c1NC(=O)CNC(c1ccccc1)C1CCC1 (stereo unspecified) | 1.44
23 | OCCOc1cc(F)ccc1NCc1ccc(F)c(F)c1 | -6.38

Row | SMILES | cytotoxicity at 10 µM [%]
24 | Cc1nnc(NCc2ccc(F)cc2)o1 | 0.217
25 | CSCC(=O)N1CCOC(c2nc(C(C)C)n[nH]2)C1 (stereo unspecified) | -4.99
26 | CCOC(=O)C1(O)CCN(C(=O)Nc2cccc(F)c2)CC1 | -144
27 | CN(CC(=O)NCCC#N)C(c1ccccc1)c1ccccc1 | 6.51
28 | COc1cc2nc(C)sc2cc1NC(=O)C(C)NC(N)=O (stereo unspecified) | -9.93
29 | CCC(CC)C(=O)NS(=O)(=O)CCc1ccccc1 | 1.76
30 | C[C@@H]1CN(Cc2ccccc2F)CC(C(N)=O)O1 (stereo partly specified) | 1.95
31 | COc1cccc(-c2cnc(CNC(C)(C)c3nc(C)cs3)o2)c1 | 11.4
32 | CCOCC(=O)NC(C)Cc1ccccc1Br (stereo unspecified) | -11
33 | CCc1ocnc1C(=O)N1CCOCC1CC(=O)c1ccccc1 (stereo unspecified) | 5.92
34 | CC(C)(C)OC(=O)NCCNC(=O)c1ccc2cc[nH]c2c1 | -0.224
35 | O=C(NCc1nncn1C1CC1)Nc1ccc(OC2CCC2)c(F)c1 | -3.2
36 | CCNC(=O)NCc1cccc(N2CC=CC2)c1 | 5.03
37 | Cc1cnn(CC2CCCN2c2ccc(C#N)cn2)c1 (stereo unspecified) | 14
38 | Cn1nnc2cc(C(=O)NS(=O)(=O)Cc3ccc(F)cc3)ccc21 | -3.7
39 | Cc1cc(C(=O)Nc2ccc(OCC3CCOCC3)cc2)[nH]n1 | -7.04
40 | CC(C)N(CC(N)=O)Cc1csc(-c2ncccn2)n1 | 5.85
41 | CC(C(=O)NC1CC1)S(=O)(=O)c1cc2c(cc1Cl)OCCO2 (stereo unspecified) | -13.9
42 | c1cc(N2CCSCC2)ccc1CNc1cncc2nnnn12 | 5.51
43 | CCN(Cc1ccccc1)S(=O)(=O)C1CCS(=O)(=O)CC1 | 5.44
44 | CCn1nc(C)cc1C(=O)N1CCOc2cc(C)ccc21 | 10.5
45 | CCc1n[nH]c(C2CN(Cc3csc(COC)n3)CCO2)n1 (stereo unspecified) | 0.753
46 | CCn1cnnc1CCNC(=O)C(C)(C)c1cccc(Cl)c1 | 7.76

Row | SMILES | cytotoxicity at 10 µM [%]
47 | Cc1csc(CNC(=O)NCC(O)c2cccc(Cl)c2)n1 (stereo unspecified) | -14.6
48 | COCc1noc(C2(c3ccc(OC)cc3)CCOCC2)n1 | -22.3
49 | CC(=O)NCCc1ccc(S(=O)(=O)N(CC(C)C)C(C)C)s1 | 18.8
50 | Cc1ccc(N2CCCC3(CCN(C(=O)C4CC4)C3)C2)nn1 (stereo unspecified) | -109
51 | COc1cccc(-c2cc(C(=O)NCCCC(F)(F)F)[nH]n2)c1 | -13.9
52 | CCN(Cc1cn(CC2CCNCC2)nn1)CC1CCCO1 (stereo unspecified) | -1.77
53 | CCCc1nc(C)cc(NCCc2nnc(N)s2)n1 | 3.07
54 | Cc1nc(C2CCCNC2)cc(N(C)CCc2ccccc2)n1 (stereo unspecified) | -1.36
55 | CCn1nc(C)c(CCn2ccnc2-c2cc3n(n2)CCNC3)c1C | 5.15
56 | Cc1nn(C)c2nc(NCCCN3CCCC(C(N)=O)C3)sc12 (stereo unspecified) | -9.8
57 | CC[C@@]1(O)CCN(C(=O)c2cccc3cc(C)oc23)C[C@H]1O | 4.62
58 | COc1ccccc1OCCCc1cc(C)nc(N)n1 | 0.915
59 | COC(=O)[C@H]1C[C@@H](O)CCN1S(=O)(=O)c1cc(Cl)ccc1OC | 5.1
60 | CC(C)CN(Cc1ccc(C(F)(F)F)nc1)Cc1cnn(C)c1 | 1.42
61 | Cc1cc(C)c2[nH]c(C(=O)NCCN3CCNC3=O)c(C)c2c1 | 2.49
62 | CCN1CCC(CC(=O)NCCc2nc(O)cc(O)n2)CC1 | -4.76
63 | CCCc1cnc(C)nc1N1CCC(Cn2cc(CN(C)C)nn2)CC1 | -4.4
64 | CCc1ccc(CN2CCC(CNC(=O)c3ccc(C)nc3)C2)nc1 (stereo unspecified) | 7.78
65 | O=C(c1ccccc1-c1nnn[nH]1)N1CCOC(C(F)(F)F)C1 (stereo unspecified) | -1.67
66 | O=C(Cc1ccccc1C(F)(F)F)N1CCC2(CC1)[C@H](O)C[C@@H]2O | -4.87
67 | CC(=O)c1cc(CN2CCCC2c2nc3ccc(C)cc3[nH]2)cs1 (stereo unspecified) | 3.01
68 | COc1nc2c(cc1C(=O)NCCc1nc3ccccc3s1)CCC2 | 5.79
69 | COCCc1noc(Cn2c(=O)[nH]c3ccccc32)n1 | -2.03

Row | SMILES | cytotoxicity at 10 µM [%]
70 | CN1C[C@@H](n2cnc(-c3ccccc3)c2-c2nccn2C)C[C@H]1C(=O)O | -0.338
71 | Cc1cc(C)n2nc(C(=O)N[C@H]3C[C@H]4CN(C)CCN4C3)cc2n1 | -0.671
72 | Cc1cccc(C(=O)N2CCN(S(C)(=O)=O)[C@@H]3CS(=O)(=O)C[C@@H]32)n1 | 4.01
73 | O=C(c1ccc2sccc2c1)N1CCC(C(=O)O)(n2cccn2)CC1 | -2.77
74 | COc1cccn(Cc2nnc(-c3cccnc3)o2)c1=O | 7.99
75 | Cc1cc(C(=O)N2CCC(C)CC2)ccc1NS(C)(=O)=O | 3.09
76 | O=C(NCCc1ccncc1)c1cccc(S(=O)(=O)N[C@@H]2CCNC2)c1 | 4.93
77 | Cc1c(C(=O)NCC2CCN(Cc3c[nH]cn3)C2)[nH]c2ccccc12 (stereo unspecified) | -9.8
78 | COCc1nc(CNc2cc(C)nc(N3CCCCC3)n2)no1 | 9.84
79 | CN1CCN(Cc2nnc(C3CCN(CC4CC4)CC3)n2C)CC1 | -13.6
80 | Cc1cc(CNC(=O)NCc2cccs2)no1 | -1.87
81 | CN(Cc1ccco1)C(=O)C1CSCN1C(=O)C1CCC1 (stereo unspecified) | -13.2
82 | c1cnc(-c2nc(CN3CCCC(N4CCCC4)C3)cs2)nc1 (stereo unspecified) | -12
83 | CC(=O)N(Cc1noc(C2CC2)n1)C1CCN(Cc2cc(C)on2)C1 (stereo unspecified) | -6.08
84 | COc1c(C2CCCN2C(=O)c2ccc3c(c2)OCO3)c(C)nn1C (stereo unspecified) | -13.4
85 | Cc1nnc2n1CCN(Cc1nc(-c3ccoc3)no1)C2 | -5.86
86 | CC(C)c1nc(CNCC2CCCN2c2cccnn2)cs1 (stereo unspecified) | -4.84
87 | Cc1occc1C(=O)Nc1cnn(CCN2CCOCC2)c1 | -10
88 | Cc1cnn(CC2CCCN2C(=O)c2cccc(-n3ccc(C)n3)c2)c1 (stereo unspecified) | -19.2
89 | Cc1cnn(C2CCCN(C(=O)c3ccnc(-n4cncn4)c3)C2)c1 (stereo unspecified) | -0.565
90 | CCN(CCNC(=O)c1cccc(C)c1C)C1CC1 | 3.43
91 | Cc1noc(C(C)C)c1C(=O)NCCCN1CCCCCC1=O | 1.91
92 | CCCc1noc(CN2CCC(N(C)Cc3nnc(C4CC4)o3)C2)n1 (stereo unspecified) | -0.775

Row | SMILES | cytotoxicity at 10 µM [%]
93 | O=C(NCCc1ccn(-c2ccccc2)n1)N1CCCC(O)C1 (stereo unspecified) | -41.8
94 | CN1CCN(C(=O)c2cccc(OCc3cscn3)c2)CC1 | -6.18
95 | O=C(Cn1c(-c2ccco2)cc2cccnc21)N1CCCC1 | -4.04
96 | Cc1ccoc1C(=O)N1CCc2ccc(=O)n(CCN(C)C)c2CC1 | 1.41
97 | Cc1ccc(C(=O)N2CCC3(CC2)NC(=O)CC3c2ccccc2)cn1 (stereo unspecified) | -2.47
98 | Cn1cc(C2CC(=O)NC23CCN(Cc2ccncc2)CC3)cn1 (stereo unspecified) | 13.2
99 | CCN(CC)CC1CN(Cc2cccc(C#N)c2)Cc2nccn2C1 (stereo unspecified) | -127
100 | Cc1ccc(N2CC3(COCCN(Cc4nccs4)C3)OCC2=O)s1 (stereo unspecified) | -13.5
101 | CNCC(=O)N1CCCC1c1n[nH]cc1-c1ccccc1F (stereo unspecified) | -0.136
102 | Cc1ccnc(OC[C@@]23CCO[C@@H]2CCN(C2CCC2)C3)n1 | 8.01
103 | COc1c(CNC2CCc3c(F)cccc32)c(C)nn1C (stereo unspecified) | 0.665
104 | O=C(c1ccncc1)N1CCC2(CC1)C(=O)Nc1ccccc12 | -146
105 | CS(=O)(=O)NC[C@H]1OC[C@@H]2CCN(Cc3ccc(F)cc3)C[C@@H]21 | -2.26
106 | Cn1cc(CN2CC[C@@H]3[C@@H](CO[C@H]3CNC(=O)c3ccco3)C2)cn1 | -142
107 | CCN1C(=O)[C@H]2CN(CC(C)C)C[C@H]2C12CCN(C(=O)NC(C)C)CC2 | 4.89
108 | Cc1cccc(CN2CC3(CCN(Cc4ccco4)CC3)OCC2=O)n1 | 8.1
109 | COC1C[C@@H]2CN(C(=O)c3ccc(C)s3)C[C@@H]2C1 (stereo partly specified) | -2
110 | CCC=C(C)C(=O)N1CSCC1C(=O)N(C)CCc1ccncc1 (stereo unspecified) | -9.72
111 | O=C(c1ccc[nH]1)N1C[C@@H]2CC[C@H]1CN(c1ncccn1)C2 | -7.12
